Where two headings read alike, the source gives them in different places.
Key:
[1] = cited from earlier work
[2] = 3%C10E4/n-octane/10^−2 M NaClaq; cited from earlier work
[3] = parameter of the normalized HLD; cited from earlier work
[4] = PIT-slope characterization; type: physicochemical; settings: molar fraction; added to 3%C10E4/n-octane/10^−2 M NaClaq
Procedure, shortened: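 Increasing amounts of test surfactant added to a reference system of 3% C10E4/n-octane/aqueous NaCl. The shift in phase inversion temperature was recorded against concentration and against molar fraction, x = moles added/(moles C10E4 + moles added). Pure n-alkyl-β-D-glucosides and maltosides served as linear references. Average error below 10%.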

[5] = calculated from NMR experiments in D2O solutions; cited from earlier work
[6] = a = turbid solutions close and above CMC

**Q.** With `CCCCCCCCCCCCCC(=O)OC[C@H]1OC(O)[C@H](O)[C@H]1O` (single isomer, unassigned) [5-O-Xylose monoester (α, β isomers) C14] as the molecule, how does the CMC [1, 6] read?
**A.** Its CMC is 0.015 mmol/L.

**Q.** What about the γCMC [1, 6] of the same molecule?
**A.** Its γCMC is 36.0 mN m^−1.

**Q.** Which results are given for `CCCCCCCCCCCCCCCC(=O)OC[C@H]1OC(O)[C@H](O)[C@H]1O` (single isomer, unassigned) [5-O-Xylose monoester (α, β isomers) C16]?
**A.** CMC [1, 6]: 0.022 mmol/L; γCMC [1, 6]: 41.0 mN m^−1

**Q.** Which “PIT (Phase Inversion Temperature) of the reference system” value [2] does the source give for `CCCCCCCCCCOCCOCCOCCOCCO` [C10E4] here?
**A.** The value was 23.9 °C.

**Q.** What about the PACN1 [3] of the same molecule?
**A.** Its PACN1 is 8.2.

**Q.** With `CCCCCCCCCCCCO[C@H]1O[C@H](CO)[C@@H](O)[C@H](O)[C@H]1O` [α-D-Glucoside C12] as the molecule, how does the CMC [1, 6] read?
**A.** The CMC was 0.042 mmol/L.

**Q.** What about the γCMC [1, 6] of the same molecule?
**A.** The γCMC was 41.2 mN m^−1.

**Q.** With `CCCCCCCCCCCCO[C@H]1O[C@H](CO)[C@@H](O[C@H]2O[C@H](CO)[C@@H](O)[C@H](O)[C@H]2O)[C@H](O)[C@H]1O` [α-D-Maltoside C12] as the molecule, how does the CMC [1, 6] read?
**A.** The CMC was 0.12 mmol/L.

**Q.** And the γCMC [1, 6]?
**A.** The γCMC was 35.9 mN m^−1.

**Q.** Which results are given for `CCCCCCCCO[C@@H]1O[C@H](CO)[C@@H](O)[C@H](O)[C@H]1O` [β-D-Glucoside C8, n-octyl-β-D-glucoside]?
**A.** dPIT/dx [4]: 77.8 °C; CMC ([1]; ref 44): 25.0 mmol/L; γCMC ([1]; ref 44): 30.1 mN m^−1

**Q.** Which dPIT/dx [4] does the source give for `CCCCCCCCCCO[C@@H]1O[C@H](CO)[C@@H](O)[C@H](O)[C@H]1O` [β-D-Glucoside C10] here?
**A.** Its dPIT/dx is 47.8 °C.

**Q.** And the CMC ([1]; ref 44)?
**A.** The CMC was 2.2 mmol/L.

**Q.** And the γCMC ([1]; ref 44)?
**A.** Its γCMC is 27.7 mN m^−1.

**Q.** For `CCCCCCCCCCCCO[C@@H]1O[C@H](CO)[C@@H](O)[C@H](O)[C@H]1O` [β-D-Glucoside C12], which dPIT/dx [4] is on record?
**A.** The dPIT/dx was 27.0 °C.

**Q.** And the CMC [1, 6]?
**A.** Its CMC is 0.13 mmol/L.

**Q.** What about the γCMC [1, 6] of the same molecule?
**A.** The γCMC was 33.1 mN m^−1.

**Q.** What about the CMC ([1]; ref 44) of the same molecule?
**A.** Its CMC is 0.19 mmol/L.

**Q.** And the γCMC ([1]; ref 44)?
**A.** Its γCMC is 39.4 mN m^−1.

**Q.** With `CCCCCCCCO[C@@H]1O[C@H](CO)[C@@H](O[C@H]2O[C@H](CO)[C@@H](O)[C@H](O)[C@H]2O)[C@H](O)[C@H]1O` [β-D-Maltoside C8] as the molecule, how does the CMC ([1]; ref 34) read?
**A.** The CMC was 23.2 mmol/L.

**Q.** For `CCCCCCCCCO[C@@H]1O[C@H](CO)[C@@H](O[C@H]2O[C@H](CO)[C@@H](O)[C@H](O)[C@H]2O)[C@H](O)[C@H]1O` [β-D-Maltoside C9], which CMC ([1]; ref 34) is on record?
**A.** The CMC was 6.50 mmol/L.

**Q.** What does the source list for `CCCCCCCCCCO[C@@H]1O[C@H](CO)[C@@H](O[C@H]2O[C@H](CO)[C@@H](O)[C@H](O)[C@H]2O)[C@H](O)[C@H]1O` [β-D-Maltoside C10]?
**A.** dPIT/dx [4]: 123.0 °C; CMC ([1]; ref 34): 2.19 mmol/L; CMC ([1]; ref 45): 1.95 mmol/L; γCMC ([1]; ref 45): 36.7 mN m^−1

**Q.** For `CCCCCCCCCCCCO[C@@H]1O[C@H](CO)[C@@H](O[C@H]2O[C@H](CO)[C@@H](O)[C@H](O)[C@H]2O)[C@H](O)[C@H]1O` [β-D-Maltoside C12, n-dodecyl-β-D-maltoside], which dPIT/dx [4] is on record?
**A.** Its dPIT/dx is 112.2 °C.

**Q.** What about the CMC [1, 6] of the same molecule?
**A.** The CMC was 0.13 mmol/L.

**Q.** What about the γCMC [1, 6] of the same molecule?
**A.** The γCMC was 33.1 mN m^−1.

**Q.** And the CMC ([1]; ref 34)?
**A.** Its CMC is 0.19 mmol/L.

**Q.** What about the CMC ([1]; ref 45) of the same molecule?
**A.** The CMC was 0.15 mmol/L.

**Q.** And the γCMC ([1]; ref 45)?
**A.** The γCMC was 35.3 mN m^−1.

**Q.** And the “Γeq (equilibrated surface excess)” value ([1]; ref 60)?
**A.** The value was 3.32 × 10^−6 mol m^−2.

**Q.** And the “Diffusion coefficient of micelles” value [5]?
**A.** The value was 7 × 10^−11 m^2 s^−1.

**Q.** For `CCCCCCCCCCCCCCO[C@@H]1O[C@H](CO)[C@@H](O[C@H]2O[C@H](CO)[C@@H](O)[C@H](O)[C@H]2O)[C@H](O)[C@H]1O` [β-D-Maltoside C14], which dPIT/dx [4] is on record?
**A.** The dPIT/dx was 80.7 °C.

**Q.** What about the CMC ([1]; ref 34) of the same molecule?
**A.** Its CMC is 0.0167 mmol/L.

**Q.** Which dPIT/dx [4] does the source give for `CCCCCCCCCCCCCCCCO[C@@H]1O[C@H](CO)[C@@H](O[C@H]2O[C@H](CO)[C@@H](O)[C@H](O)[C@H]2O)[C@H](O)[C@H]1O` [β-D-Maltoside C16] here?
**A.** Its dPIT/dx is 74.3 °C.

**Q.** And the CMC ([1]; ref 34)?
**A.** The CMC was 0.00145 mmol/L.
